# Compound activity from PubChem BioAssay.
# LMPTP block – LMPTP (human) inhibition. 0.22% of 360,000 active. inhibition, % at 20 µM. recombinant LMPTP-A, OMFP fluorogenic substrate, fluorescence intensity. P24666;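 active = compounds that cut the enzyme signal by at least half of the control window in the single-dose screen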;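 note: plate controls were DMSO wells with enzyme plus substrate for no effect and substrate without enzyme for full effect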
# Target sequence (P24666 whole entry, looked up): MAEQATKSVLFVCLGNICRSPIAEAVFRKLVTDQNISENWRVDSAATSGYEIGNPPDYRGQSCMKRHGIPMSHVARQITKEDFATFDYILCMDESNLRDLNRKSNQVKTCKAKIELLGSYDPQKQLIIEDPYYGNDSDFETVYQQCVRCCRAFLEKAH
#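 material = LMPTP-A | quantity = 0.625 nM enzyme | reagent = OMFP substrate, 400 µM final | buffer or medium = Bis-Tris pH 6.0, DTT, detergent | detection = endpoint fluorescence intensity from OMFP dephosphorylation | dosing = single 20 µM dose | read-out basis = % inhibition relative to no-enzyme and uninhibited control wells | control set = no-enzyme and uninhibited controls | timing = 50 min at room temperature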
# STEP inh – STEP (human) phosphatase inhibition | P54829 | recombinant STEP, OMFP fluorogenic substrate, fluorescence | inhibition, % at 20 µM | 0.25% of 360,000 active | AID 588621;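 active = inhibition at 20 µM, scaled per plate between control wells, above about 37%, limit read from the data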;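 note: 0% = DMSO with enzyme and substrate and 100% = substrate only without enzyme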
#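 Test system: STEP tyrosine phosphatase / Reagent: OMFP at 25 µM / Doses: 20 µM, 1% DMSO / Read-out: percent inhibition scaled to no-enzyme and uninhibited-enzyme controls, plate-pattern corrected / Detection: FITC-channel fluorescence of OMFP product / Medium: Bis-Tris buffer pH 6.0, 2.5 mM DTT, 0.005% Tween 20 / Schedule: 20 min at room temperature, dark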
# SUMO1 PPI mod – SUMO1-SIM interaction modulation; SUMO1 binding to a labelled peptide, TR-FRET, 1 h; inhibition, % at 20 µM; 0.33% of 360,000 active; AID 602429; in the data active = inhibition above about 37%
# Target sequence (P63165 whole entry, looked up): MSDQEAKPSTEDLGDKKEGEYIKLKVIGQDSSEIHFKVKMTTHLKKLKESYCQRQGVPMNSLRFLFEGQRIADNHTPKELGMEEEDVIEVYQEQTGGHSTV
# Pemphigus Ab inh – inhibitors of pemphigus antibody binding to human desmoglein-3. AID 588358. P32926. binding (percent of control), % at 10 µM. 0.48% of 310,000 active. DSG3-coupled beads, scFv-anti-DSG3-GFP binding, flow cytometry; hits give low values;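 active = binding more than 3 SD below its plate's average and above zero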;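 note: hits lower antibody fragment binding to DSG3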
# Scp1 inh – Scp-1 (human) phosphatase inhibition | Q9GZU7 | Recombinant Scp1, phosphopeptide, malachite green phosphate absorbance | inhibition, % at 20 µM | 0.88% of 340,000 active | AID 493091;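 active = inhibition above about 50% at 20 µM, limit read from the data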;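 note: plate controls were DMSO wells with enzyme for no effect and wells lacking enzyme for full effect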
# Target sequence (Q9GZU7 76-261 limits assumed): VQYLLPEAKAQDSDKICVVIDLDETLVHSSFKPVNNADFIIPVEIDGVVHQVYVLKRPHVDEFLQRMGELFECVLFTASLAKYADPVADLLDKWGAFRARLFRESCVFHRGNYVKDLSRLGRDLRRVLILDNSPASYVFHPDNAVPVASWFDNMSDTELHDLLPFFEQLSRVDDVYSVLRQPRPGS
#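 assay system = SCP-1 phosphatase catalytic domain, residues 76-261 | buffer or medium = 50 mM Tris acetate pH 5.5, 0.005% Tween-20, 10 mM MgCl2 | incubation = enzyme reaction 45 min at room temperature, colour 5 min, stabilisation 30 min | signal = Phosphate-binding colour reagent, absorbance read at 630 nm | measure = % inhibition at 20 µM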
# * marks the source's active call; other numbers are inactive results; i = inactive; . = no result shown; ! = not active in a repeat. Sampled rows, rich in hits. Any-hit rate of the full collection: about 1.7%.
SMILES,LMPTP block,STEP inh,SUMO1 PPI mod,Pemphigus Ab inh,Scp1 inh
COc1ccc(-c2cc(=O)c3c(O)cc(OC4OC(COC5OC(C)C(O)C(O)C5O)C(O)C(O)C4O)cc3o2)cc1O (stereo not given),1,5,-16,101,12
COc1cccc(NC(=O)CN(C)C(=O)c2cc3c(s2)CCC3)c1,.,.,.,.,60*
COc1cccc(/C=N/NC(=O)CC2C(=O)NN=C2C)c1OC (stereo not given),-1,0,2,108,3
O=C(COc1cc2oc(=O)c3c(c2cc1Cl)CCC3)Nc1cccnc1,2,3,0,77*,1
O=C(CSc1nc2nn(-c3ccccc3)c(=O)c-2c2n1CCCCC2)c1ccc(O)c(O)c1,68*,3,3,112,49
C/C(=N\NC(=O)c1ccccc1Cl)c1ccccn1,-1,-1,-2,61*,-17
COc1ccc(NC(=O)c2cc(-c3ccco3)nc3ccccc23)cn1,14,4,-5,100,67*
O=C(O)C1=C[C@H](c2csc3ccccc23)C[C@H](OCCCCO)O1,1,2,0,101,-4
c1ccc(CN(CC2=NCCN2)c2ccccc2)cc1,-3,0,-3,14*!,-6
CCOc1ccc(NC(=O)c2cc(S(=O)(=O)N3CCCCC3)c[nH]2)cc1,-1,-1,0,80*,-13
Cc1cc(C(=O)NC2CCCc3c2cnn3-c2ccc(C)c(C)c2)n(C)n1 (stereo not given),1,0,-2,102,79*
CC(C)Nc1nc(-c2ccccc2F)c2sc(-c3ccccc3)cc2n1,4,-1,-4,.,.
CC(C)Oc1cc(F)ccc1-c1cc(C(=O)NCc2cccnc2)[nH]n1,0,2,7,.,.
O=C(NC1CCCCC1)c1sc(=S)n2c1[nH]c(=O)c1ccccc12,19,8,11,.,80*
O=CN(Cc1nc2ccccc2[nH]1)c1ccc(C(=O)O)cc1,-1,-2,1,120,-5
Cc1cc(C)c(S(=O)(=O)N2CCCCC2CCNC(=O)C(=O)NCc2ccccn2)c(C)c1 (stereo not given),-1,-3,1,104,0
COc1ccc(-c2csc(NC(=S)NC(=O)/C=C/c3ccco3)n2)cc1OC,1,5,58*,104,-3
O=C(CSc1ncnc2[nH]ncc12)Nc1nc(-c2ccc(F)c(F)c2)cs1,2,2,24,99,-1
O=C(Nc1nc2ccccc2s1)c1cc(-c2ccco2)nc2ccccc12,0,1,13,98,4
CCN(CC)C(=O)CSc1nc2cc3c(cc2c(=O)n1Cc1ccco1)OCO3,0,-1,2,95,10
N#C/C(=C\c1ccc(-c2ccc(C(=O)O)cc2)o1)c1nc2ccccc2[nH]1,8,60*,3,107,57*
O=C(Nc1ccc(N2CCOCC2)cc1)c1ccc2nc(-c3ccco3)c(-c3ccco3)nc2c1,4,2,-3,2.0*,12
CCCCCCn1c(=O)n2n(c1=O)C[C@]1(OC(=O)NC3CCCC3)CN(S(=O)(=O)c3ccc(C)cc3)C[C@]1(O)C2,1,2,0,99,.
COc1ccc(NCc2cc(=O)oc3cc(NC(C)=O)ccc23)cc1,1,1,-20,114,-6
CC(=O)COc1ccc2oc(=O)cc(-c3cc4ccccc4o3)c2c1,4,3,-39,106,-8
SMILES,LMPTP block,STEP inh,SUMO1 PPI mod,Pemphigus Ab inh,Scp1 inh
CC(C)(C)OC(=O)[C@H](Cc1ccccc1)NC(=O)c1ncn2c1c(=O)[nH]c1ccc(Br)cc12,73*,2,-28,106,.
O=S(=O)(Nc1cc(Sc2ncn[nH]2)c(O)c2ccccc12)c1ccccc1,9,3,85*,.,17
Cc1ccc(S(=O)(=O)N(C)C)cc1NC(=O)c1cc(S(=O)(=O)N2CCCCC2)ccc1N1CCOCC1,0,3,1,122,-5
CCOC(=O)C1=C(C)N=c2s/c(=C/c3ccc(OCC(=O)O)c(OC)c3)c(=O)n2C1c1ccc(Cl)cc1 (stereo not given),3,36,7,.,51*
COc1ccc(NC(=O)C2CC(=O)N(c3ccccc3Cl)C2)c(OC)c1 (stereo not given),-2,-2,-5,113,-3
O=S(=O)(c1cccs1)N1CCN(c2ccccn2)CC1,-1,0,-2,80*,0
Cc1cc(C)cc(NC(=O)c2ccc(CNc3c(N4CCCC4)c(=O)c3=O)cc2)c1,0,0,51*,93,-4
C[C@@H]1CN([C@@H](C)CO)S(=O)(=O)c2ccc(Br)cc2O[C@@H]1CN(C)C(=O)c1ccccn1,-2,4,0,95,.
